Assay results taken from ChEMBL document CHEMBL3407367 (J Med Chem, 2015).
≈ marks a conversion by molar mass, not a printed value. Calls of active or inactive are those of the source. The calls are words filed in the database; no cut-off is given here. Positions of bridges follow the written chain, without caps; N, C: chain ends. Non-standard residues stand in square brackets, D forms with d. Residues, ends and D or L forms follow the SMILES beside them. Trp(1-Me) = Cn1cc(C[C@H](N)C(=O)O)c2ccccc21; 1Nal = N[C@@H](Cc1cccc2ccccc12)C(=O)O

How the values were obtained:
RPE [1] = experiment: Inhibition of complement activation in human fetal RPE cells assessed as reduction in C5b-9 formation at 1 uM by fluorescence assay in presence of complement-competant human serum; assay type: cell-based
Summary of the method: (§1)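 Human fetal RPE cells from two donor lines (081309, 072810) were grown on porous supports in Miller medium with 5% FCS. Peptide (1 µM; one experiment 1, 10, 50 µM) in serum-free medium with 10% human complement serum was premixed 30 min at RT, then incubated overnight at 37 °C. Samples were PFA-fixed and sections immunostained; the confocal C5b-9/ApoE area ratio is given as % of serum-only control; n = 10; Mann–Whitney U.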

[2] = Solubility of the compound in PBS at pH 7.4 after 24 to 48 hrs by spectrophotometry; assay type: physicochemical
Summary of the method: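 About 1 mg peptide put in 200 μL PBS pH 7.4 (top reportable value 5 mg/mL). Vortexed 30 s, centrifuged 13000g for 5 min. Supernatant A280 read and converted to concentration by Beer–Lambert, with extinction coefficients from Trp/Tyr count. Samples held at 4 °C and re-read at 24 and 48 h. Mean and standard deviation of three readings per sample.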

RPE [3] = experiment: Inhibition of complement activation in human fetal RPE cells assessed as reduction in C5b-9 formation at 50 uM by fluorescence assay in presence of complement-competant human serum; assay type: cell-based; summary of the method: as §1
Complement C3 = Complement C3 (Homo sapiens, UniProt P01024); experiment: Inhibition of C3 cleavage in human serum assessed as reduction in C5b-9 formation compound preincubated for 15 mins measured 1 hr post LPS stimulation by ELISA
Chain of Complement C3 (P01024 23-667 limits assumed): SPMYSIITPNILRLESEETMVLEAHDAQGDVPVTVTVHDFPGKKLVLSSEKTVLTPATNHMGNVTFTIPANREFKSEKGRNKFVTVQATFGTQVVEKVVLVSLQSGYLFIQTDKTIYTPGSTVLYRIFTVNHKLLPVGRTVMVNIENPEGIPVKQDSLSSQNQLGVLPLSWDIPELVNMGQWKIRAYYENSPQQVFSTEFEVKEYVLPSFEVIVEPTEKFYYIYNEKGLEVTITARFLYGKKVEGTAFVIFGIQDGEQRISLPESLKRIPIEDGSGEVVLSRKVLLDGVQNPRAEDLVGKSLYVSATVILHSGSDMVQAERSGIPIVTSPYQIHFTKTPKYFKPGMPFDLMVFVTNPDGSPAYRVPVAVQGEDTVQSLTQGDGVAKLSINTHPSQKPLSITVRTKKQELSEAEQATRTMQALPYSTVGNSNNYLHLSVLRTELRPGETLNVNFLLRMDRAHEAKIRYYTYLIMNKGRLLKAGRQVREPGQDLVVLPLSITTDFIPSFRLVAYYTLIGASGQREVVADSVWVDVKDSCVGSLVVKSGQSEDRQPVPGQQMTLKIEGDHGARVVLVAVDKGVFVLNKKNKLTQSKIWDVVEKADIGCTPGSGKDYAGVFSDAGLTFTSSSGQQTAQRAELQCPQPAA
Chain of Complement C3 (P01024 672-1663 limits assumed): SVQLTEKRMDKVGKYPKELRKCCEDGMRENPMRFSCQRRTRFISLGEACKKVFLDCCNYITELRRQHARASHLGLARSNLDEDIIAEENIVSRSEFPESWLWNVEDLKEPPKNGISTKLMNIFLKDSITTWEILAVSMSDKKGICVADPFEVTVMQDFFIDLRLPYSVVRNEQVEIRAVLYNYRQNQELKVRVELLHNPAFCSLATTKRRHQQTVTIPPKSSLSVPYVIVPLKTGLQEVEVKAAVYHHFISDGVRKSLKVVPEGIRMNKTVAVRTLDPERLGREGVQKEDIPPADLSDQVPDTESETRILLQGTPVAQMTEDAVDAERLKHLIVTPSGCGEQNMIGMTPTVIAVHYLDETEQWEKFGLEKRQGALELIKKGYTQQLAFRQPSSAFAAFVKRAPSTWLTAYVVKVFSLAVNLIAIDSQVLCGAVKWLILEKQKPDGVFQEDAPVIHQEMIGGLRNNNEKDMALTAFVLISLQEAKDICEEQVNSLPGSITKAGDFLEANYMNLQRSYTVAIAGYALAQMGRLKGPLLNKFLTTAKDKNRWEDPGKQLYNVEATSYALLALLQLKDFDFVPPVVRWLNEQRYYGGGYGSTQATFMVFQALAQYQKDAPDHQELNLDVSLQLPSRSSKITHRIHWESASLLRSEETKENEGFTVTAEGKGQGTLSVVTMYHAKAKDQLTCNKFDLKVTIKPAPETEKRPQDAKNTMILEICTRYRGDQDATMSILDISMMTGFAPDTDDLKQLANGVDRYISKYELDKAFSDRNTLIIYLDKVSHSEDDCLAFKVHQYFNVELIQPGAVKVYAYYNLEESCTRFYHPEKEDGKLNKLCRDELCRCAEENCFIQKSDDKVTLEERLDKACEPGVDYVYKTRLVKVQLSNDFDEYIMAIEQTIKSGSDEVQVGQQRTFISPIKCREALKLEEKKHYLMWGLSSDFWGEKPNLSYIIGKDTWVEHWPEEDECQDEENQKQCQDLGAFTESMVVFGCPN

| Structure (SMILES) | inhibition (RPE [1]) | solubility [2] | other results |
| --- | --- | --- | --- |
| CC[C@H](C)[C@H](NC(C)=O)C(=O)N[C@H]1CSSC[C@@H](C(=O)N[C@H](C(N)=O)[C@@H](C)O)NC(=O)[C@H](CCCNC(=N)N)NC(=O)[C@H](Cc2cnc[nH]2)NC(=O)[C@H](C)NC(=O)CNC(=O)[C@H](Cc2c[nH]c3ccccc23)NC(=O)[C@H](CC(=O)O)NC(=O)[C@H](CCC(N)=O)NC(=O)[C@H](Cc2c[nH]c3ccccc23)NC(=O)[C@H](C(C)C)NC1=O | Active | 3200 µg/mL (≈ 1980 µM) | – |
| CC[C@H](C)[C@H](NC(=O)[C@H](CO)NC(=O)[C@H](CCCNC(=N)N)NC(C)=O)C(=O)N[C@H]1CSSC[C@@H](C(=O)N[C@H](C(N)=O)[C@@H](C)O)NC(=O)[C@H](CCCNC(=N)N)NC(=O)[C@H](Cc2cnc[nH]2)NC(=O)[C@H](C)NC(=O)CNC(=O)[C@H](Cc2c[nH]c3ccccc23)NC(=O)[C@H](CC(=O)O)NC(=O)[C@H](CCC(N)=O)NC(=O)[C@H](Cc2ccc(O)cc2)NC(=O)[C@H](C(C)C)NC1=O | Active | 5000 µg/mL (≈ 2730 µM) | – |
| CC[C@H](C)[C@H](NC(C)=O)C(=O)N[C@H]1CSSC[C@@H](C(=O)N[C@H](C(N)=O)[C@@H](C)O)NC(=O)[C@H](CCCNC(=N)N)NC(=O)[C@H](Cc2cnc[nH]2)NC(=O)[C@H](C)NC(=O)CNC(=O)[C@H](Cc2c[nH]c3ccccc23)NC(=O)[C@H](CC(=O)O)NC(=O)[C@H](CCC(N)=O)NC(=O)[C@H](Cc2cn(C)c3ccccc23)NC(=O)[C@H](C(C)C)NC1=O | – | 1900 µg/mL (≈ 1170 µM) | – |
| CC[C@H](C)[C@H](N)C(=O)N[C@H]1CSSC[C@@H](C(=O)N[C@H](C(N)=O)[C@@H](C)O)NC(=O)[C@H](CCCNC(=N)N)NC(=O)[C@H](Cc2cnc[nH]2)NC(=O)[C@H](Cc2cnc[nH]2)NC(=O)CNC(=O)[C@H](Cc2c[nH]c3ccccc23)NC(=O)[C@H](CC(=O)O)NC(=O)[C@H](CCC(N)=O)NC(=O)[C@H](C(C)C)NC(=O)[C@H](C(C)C)NC1=O | – | – | inhibition (RPE [3]): Active |
| CC[C@H](C)[C@H](NC(C)=O)C(=O)N[C@H]1CSSC[C@@H](C(=O)N[C@H](C(N)=O)[C@@H](C)O)NC(=O)[C@H](CCCNC(=N)N)NC(=O)[C@H](Cc2cnc[nH]2)NC(=O)[C@](C)(CC)NC(=O)CNC(=O)[C@H](Cc2c[nH]c3ccccc23)NC(=O)[C@H](CC(=O)O)NC(=O)[C@H](CCC(N)=O)NC(=O)[C@H](Cc2c[nH]c3ccccc23)NC(=O)[C@H](C(C)C)NC1=O | Active | – | – |
| CC[C@H](C)[C@H](NC(C)=O)C(=O)N[C@H]1CSSC[C@@H](C(=O)N[C@H](C(N)=O)[C@@H](C)O)NC(=O)[C@H](CCCNC(=N)N)NC(=O)[C@H](Cc2cnc[nH]2)NC(=O)[C@H](Cc2cccc3ccccc23)NC(=O)CNC(=O)[C@H](Cc2c[nH]c3ccccc23)NC(=O)[C@H](CC(=O)O)NC(=O)[C@H](CCC(N)=O)NC(=O)[C@H](Cc2c[nH]c3ccccc23)NC(=O)[C@H](C(C)C)NC1=O (Ac-ICVWQDWG[1Nal]HRCT-NH2; disulfide 2-12) | – | 100 µg/mL (≈ 57.5 µM) | – |
| CC[C@H](C)[C@H](NC(C)=O)C(=O)N[C@H]1CSSC[C@@H](C(=O)N[C@H](C(N)=O)[C@@H](C)O)NC(=O)[C@H](CCCNC(=N)N)NC(=O)[C@H](Cc2cnc[nH]2)NC(=O)[C@H](Cc2cccc3ccccc23)NC(=O)CNC(=O)[C@H](Cc2c[nH]c3ccccc23)NC(=O)[C@H](CC(=O)O)NC(=O)[C@H](CCC(N)=O)NC(=O)[C@H](Cc2cn(C)c3ccccc23)NC(=O)[C@H](C(C)C)NC1=O (Ac-ICV[Trp(1-Me)]QDWG[1Nal]HRCT-NH2; disulfide 2-12) | – | 100 µg/mL (≈ 57 µM) | IC50 (Complement C3): 4 µM |
| CC(=O)N[C@@H](CC(N)=O)C(=O)N[C@@H](CCCNC(=N)N)C(=O)N[C@@H](CC(C)C)C(=O)N[C@H]1CSSC[C@@H](C(=O)N[C@H](C(N)=O)[C@@H](C)O)NC(=O)[C@H](CCCNC(=N)N)NC(=O)[C@H](Cc2cnc[nH]2)NC(=O)[C@H](C)NC(=O)CNC(=O)[C@H](Cc2c[nH]c3ccccc23)NC(=O)[C@H](CC(=O)O)NC(=O)[C@H](CCC(N)=O)NC(=O)[C@H](Cc2c[nH]c3ccccc23)NC(=O)[C@H](C(C)C)NC1=O (Ac-NRLCVWQDWGAHRCT-NH2; disulfide 4-14) | Active | – | – |
| CC(=O)N[C@@H](CC(N)=O)C(=O)N[C@@H](CCCNC(=N)N)C(=O)N[C@@H](CC(C)C)C(=O)N[C@H]1CSSC[C@@H](C(=O)N[C@H](C(N)=O)[C@@H](C)O)NC(=O)[C@H](CCCNC(=N)N)NC(=O)[C@H](Cc2cnc[nH]2)NC(=O)[C@H](Cc2cccc3ccccc23)NC(=O)CNC(=O)[C@H](Cc2c[nH]c3ccccc23)NC(=O)[C@H](CC(=O)O)NC(=O)[C@H](CCC(N)=O)NC(=O)[C@H](Cc2c[nH]c3ccccc23)NC(=O)[C@H](C(C)C)NC1=O (Ac-NRLCVWQDWG[1Nal]HRCT-NH2; disulfide 4-14) | Active | – | – |
| CC[C@H](C)[C@H](NC(=O)[C@H](CO)NC(=O)[C@H](CCCNC(=N)N)NC(C)=O)C(=O)N[C@H]1CSSC[C@@H](C(=O)N[C@H](C(N)=O)[C@@H](C)O)NC(=O)[C@H](CCCNC(=N)N)NC(=O)[C@H](Cc2cnc[nH]2)NC(=O)[C@H](C)NC(=O)CNC(=O)[C@H](Cc2c[nH]c3ccccc23)NC(=O)[C@H](CC(=O)O)NC(=O)[C@H](CCC(N)=O)NC(=O)[C@H](Cc2cccc3ccccc23)NC(=O)[C@H](C(C)C)NC1=O (Ac-RSICV[1Nal]QDWGAHRCT-NH2; disulfide 4-14) | Active | – | – |
| CC[C@H](C)[C@H](N)C(=O)N[C@H]1CSSC[C@@H](C(=O)N[C@H](C(N)=O)[C@@H](C)O)NC(=O)[C@H](CCCN=C(N)N)NC(=O)[C@H](Cc2cnc[nH]2)NC(=O)[C@H](Cc2cnc[nH]2)NC(=O)CNC(=O)[C@H](Cc2c[nH]c3ccccc23)NC(=O)[C@H](CC(=O)O)NC(=O)[C@H](CCC(N)=O)NC(=O)[C@H](C(C)C)NC(=O)[C@H](C(C)C)NC1=O [COMPSTATIN] | – | 4500 µg/mL (≈ 2900 µM) | – |
